Measurements of several laboratories.
Each line is one published result; the experiments were not run side by side. In brackets after ≈: the same amount, converted by molar mass.
CYP3A7: Cytochrome P450 3A7 (CYP3A7, Homo sapiens, UniProt P24462)

SMILES	target or system	assay	test system	conditions	measurement	value
N#C[C@@]12C[C@@H]1[C@@H](n1cnc3c(N[C@@H](C4CCC4)C4CC4)nc(I)nc31)[C@H](O)[C@@H]2O	–	metabolic stability	rat, liver microsomes	1 h	compound remaining	72.9%
CC(C)(C)OC(=O)N[C@H]1CCCCC/C=C\[C@@H]2C[C@@]2(C(=O)NS(=O)(=O)C2CC2)NC(=O)[C@@H]2C[C@@H](OC(=O)N3Cc4cccc(F)c4C3)CN2C1=O	CYP3A7	enzyme activity, inhibitor, fluorescence	–	20 µM, 10 min, pH 7.4	inhibition	≥ 50%
Cc1ccc(Cn2cc(C(=O)NN)c(=O)c3cc(Oc4ccccc4)ccc32)cc1	–	metabolic stability	male CD-1 mouse, liver microsomes	1 µM, 30 min	compound remaining	96%
Oc1ccccc1/C=N/c1c(-c2ccccc2)nc2ccc(Cl)cn12	MT4	cell growth or viability, MTT	–	5 days	CC50	17.9 µg/mL (≈ 51.5 µM)
C[C@@H](N)CN(C)c1ccc(Nc2cc(NC3CC3)n3ncc(C#N)c3n2)cc1-n1cnnc1	–	metabolic stability	male CD-1 mouse, liver microsomes	5 µM, 30 min, pH 7.4	compound remaining	84%
Cc1cnc(C(=O)N[C@H]2CCCCC/C=C\[C@@H]3C[C@@]3(C(=O)NS(=O)(=O)C3CC3)NC(=O)[C@@H]3C[C@@H](Oc4nc5ccccc5c5ccccc45)CN3C2=O)cn1	CYP3A7	enzyme activity, inhibitor	–	pH 7.4, with preincubation	KI (inactivation)	4.66 µM
N#Cc1cnn2c(Nc3cn(CCN4CCCC4)cn3)cc(Nc3cccc(-n4cnnc4)c3)nc12	–	metabolic stability	male CD-1 mouse, liver microsomes	5 µM, 30 min, pH 7.4	compound remaining	67%
COc1ccc2c(O[C@@H]3C[C@H]4C(=O)N[C@]5(C(=O)NS(=O)(=O)C6CC6)C[C@H]5/C=C\CCCCN(C)C(=O)[C@@H]4C3)cc(-c3nc(C(C)C)cs3)nc2c1C	CYP3A7	enzyme activity, inhibitor, fluorescence	–	20 µM, 10 min, pH 7.4	inhibition	≥ 50%
N#Cc1cnn2c(NC3CC3)cc(Nc3cc(-n4cnnc4)ccc3F)nc12	–	metabolic stability	male CD-1 mouse, liver microsomes	5 µM, 30 min, pH 7.4	compound remaining	100%
Cc1ccnc2c1NC(=O)c1cccnc1N2C1CC1	MT4	cell growth or viability, MTT	–	5 days	CC50	> 4 µg/mL
N#Cc1cnn2c(NC3CC3)cc(Nc3ccc(N4CCC[C@H](N)C4)c(-n4cnnc4)c3)nc12	–	metabolic stability	male CD-1 mouse, liver microsomes	5 µM, 30 min, pH 7.4	compound remaining	98%
O=[N+]([O-])c1cccc(/C=N/c2c(-c3ccccc3)nc3ccc(Cl)cn23)c1	MT4	cell growth or viability, MTT	–	5 days	CC50	82.1 µg/mL (≈ 218 µM)
